Peptide text beside a SMILES is read from it. * marks the point of attachment. Pyropheophorbide(a) = C=Cc1c(C)c2cc3nc(c4c5[nH]c(cc6nc(cc1[nH]2)C(C)=C6CC)c(C)c5C(=O)C4)[C@@H](CCC(=O)*)[C@@H]3C; X1 = CCN(CC)c1ccc2nc3ccc(N=Nc4ccc(N(C)CCCC(=O)*)cc4)cc3[n+](-c3ccccc3)c2c1
Assays:
HEK-Vector cells = assay: In vitro photocytotoxicity; assay type: cell-based, human; details: for photocytotoxicity toward HEK-Vector cells in the presence of light: FAP-PPB 8 μM, FAP-PP 4 μM, 2D-FAP-PPB 8 μM, 2 J cm^−2, MTT
[1] = Quenching efficiency measurements; assay type: physicochemical; details: FAP-PP quenched by free BHQ3 in DMSO; slope of linear Stern-Volmer plot
In short: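 Unquenched peptide-photosensitizer (1 μM in DMSO) was mixed with varying concentrations of free BHQ3 quencher. Fluorescence was corrected using absorbance at the excitation and emission wavelengths. Data were fitted to F0/F = 1 + KSV[Q], and KSV was taken from the slope of the Stern-Volmer plot.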

HEK-mFAP cells (FAP+) [2] = assay: HPLC-MS of culture media after incubation with HEK-mFAP cells; assay type: cell-based, human; details: for cleavage in culture media of HEK-mFAP cells (HPLC-MS): media after incubation for the confocal study, 25 μM, 6 h
In short: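 Probe-containing FAP-expressing HEK293 culture media were collected after incubation and analysed by HPLC-MS for cleaved probe. One set came from flow cytometry (6.25 μM in FBS-free DMEM, up to 24 h, 37°C). The other came from confocal work (25 μM, 6 h, 37°C).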

tumor site = assay: Tumor accumulation after intravenous tail-vein injection; assay type: in vivo
murine FAP (mFAP) = target: T1, murine FAP (mFAP) (Mus musculus, UniProt P97321); assay: Activation of FAP-PPB by murine FAP in buffer; assay type: biochemical
T1 sequence (P97321 26-761 limits assumed): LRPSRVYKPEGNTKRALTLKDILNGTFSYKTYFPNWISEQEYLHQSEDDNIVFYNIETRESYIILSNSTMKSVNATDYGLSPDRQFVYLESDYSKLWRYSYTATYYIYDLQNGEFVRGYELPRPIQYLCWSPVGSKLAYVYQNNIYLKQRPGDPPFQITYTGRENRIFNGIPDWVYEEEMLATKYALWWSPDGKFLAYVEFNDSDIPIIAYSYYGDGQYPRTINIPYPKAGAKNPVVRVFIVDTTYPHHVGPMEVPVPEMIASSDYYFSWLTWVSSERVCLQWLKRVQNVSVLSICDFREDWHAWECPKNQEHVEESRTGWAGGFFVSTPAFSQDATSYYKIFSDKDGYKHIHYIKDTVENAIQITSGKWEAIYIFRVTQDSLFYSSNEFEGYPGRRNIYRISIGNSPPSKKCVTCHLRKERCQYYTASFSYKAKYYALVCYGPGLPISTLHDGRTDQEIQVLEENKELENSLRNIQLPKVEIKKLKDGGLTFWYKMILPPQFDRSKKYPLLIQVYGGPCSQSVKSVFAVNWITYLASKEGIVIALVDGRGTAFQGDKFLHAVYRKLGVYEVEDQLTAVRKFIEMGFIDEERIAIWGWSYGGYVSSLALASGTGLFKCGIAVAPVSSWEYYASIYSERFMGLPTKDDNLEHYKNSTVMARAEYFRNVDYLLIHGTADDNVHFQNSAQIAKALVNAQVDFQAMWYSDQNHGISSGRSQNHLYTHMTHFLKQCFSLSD
In short: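 In-house expressed, purified murine FAP (2 μg) incubated with probe (1 nmol, predissolved in 2.5 μL DMSO plus 0.5 μL Tween 80, then 1 mL 0.12 M NaCl/0.12 M TRIS, pH 7.37); probe:enzyme about 50:1. Fluorescence followed in real time at 37°C (ex 650 nm, em 675 nm). Cleavage also tracked by HPLC-MS every 30 min until complete.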

[3] = test system: HT29 tumor (FAP on stromal fibroblasts); assay: HT29 mouse xenograft in vivo imaging and frozen-section microscopy; set-up: species or system nude mouse
HEK-mFAP cells = assay: In vitro photocytotoxicity; assay type: cell-based, human; details: for photocytotoxicity toward HEK-mFAP cells in the presence of light: FAP-PPB 8 μM, FAP-PP 4 μM, 2D-FAP-PPB 8 μM, 2 J cm^−2, MTT
HEK-Vector tumor = assay: Mouse xenograft in vivo imaging and ex vivo validation, HEK-Vector tumor; set-up: species or system nude mice
In short: (§1)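 Athymic female nude mice carried 1 × 10^7 FAP-transfected HEK293 cells on the left flank and 1 × 10^7 vector cells on the right, or FAP cells on both flanks. After 3 weeks (tumors 5–10 mm) mice received 4 days of low-fluorescence diet and ketamine/acepromazine anaesthesia. Probe (25 nmol in 30 μL aqueous, 2 μL DMSO, 0.5 μL Tween 80) was injected intratumorally at several sites. Imaging before and at intervals to 24 h used ex 650 nm, em ≥700 nm, 200 ms exposure; signal normalised to exposure time and ROI area.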

HEK-mFAP tumor = assay: Mouse xenograft in vivo imaging and ex vivo validation, HEK-mFAP tumor; set-up: species or system nude mice
In short: as §1

mFAP = target: T2, mFAP (Mus musculus, UniProt P97321); assay: mFAP activity assay; assay type: biochemical, murine; details: 37°C
T2 sequence (P97321 26-761 limits assumed): T1 sequence (P97321 26-761 limits assumed)
In short: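 Probe at 0.1, 0.3, 0.5, 0.7, 1, 2 and 6 μM (predissolved in 2.5 μL DMSO plus 0.5 μL Tween 80, then 1 mL 0.12 M NaCl/0.12 M TRIS, pH 7.37) was incubated with murine FAP (2 μg) at 37°C. Fluorescence was read continuously (ex 650, em 675 nm). After 1 h, 10 μg enzyme was added and reading continued 2 h. Triplicates were run. Vmax, Km, kcat and kcat/Km came from nonlinear Michaelis-Menten fits of initial rates (10% substrate depleted).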

[4] = test system: HEK-mFAP and HEK-Vector cells; assay: Flow cytometric studies, HEK-mFAP versus HEK-Vector cells; assay type: cell-based, human; details: 6.25 μM
In short: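 Transfected HEK293 lines (murine FAP or empty vector) seeded at about 7 × 10^5 cells/well for 2 days, then kept overnight in FBS-free DMEM. Probe diluted in this conditioned medium to 6.25 μM and applied 1, 2, 4, 6 or 24 h at 37°C. Cells were centrifuge-washed three times, fixed in 2% paraformaldehyde for 10 min, and read by flow cytometry (ex 633 nm, em 660–690 nm; 10000 cells). Three independent experiments.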

HEK-mFAP cells (FAP+) [5] = assay: Confocal microscopic studies, HEK-mFAP cells; assay type: cell-based, human; details: 25 μM, 6 h, 37°C, FBS-free medium
In short: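 HEK293 stably expressing full-length wild-type murine FAP, grown in DMEM with 10% FBS, 2 mM L-glutamine and G418 200 μg mL−1. Cells seeded at 1.5 × 10^4/well for 2 days, then kept overnight in FBS-free DMEM. Probe was diluted in this conditioned medium to 25 μM and applied 6 h at 37°C, 5% CO2. Cells were fixed in 3% formaldehyde (20 min, dark), DAPI-mounted, and imaged confocally (405 and 633 nm lasers).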

HEK-Vector cells (FAP−) = assay: Confocal microscopic studies, HEK-Vector cells; assay type: cell-based, human; details: 25 μM, 6 h, 37°C, FBS-free medium
In short: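 HEK293 stably carrying empty vector, grown in DMEM with 10% FBS, 2 mM L-glutamine and hygromycin B 200 μg mL−1. Cells seeded at 1.5 × 10^4/well for 2 days, then kept overnight in FBS-free DMEM. Probe was diluted in this conditioned medium to 25 μM and applied 6 h at 37°C, 5% CO2. Cells were fixed in 3% formaldehyde (20 min, dark), DAPI-mounted, and imaged confocally (405 and 633 nm lasers).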

[6] = target: dipeptidyl peptidase IV (DPPIV) (Homo sapiens, UniProt P27487); assay: Stability of FAP-PPB toward DPPIV; details: FAP-PPB 1 nmol in 1 mL 20mM TRIS pH 7.5, PPB:DPPIV = 228:1, 37 °C
Sequence of dipeptidyl peptidase IV (DPPIV) (P27487 29-766 limits assumed, species assumed): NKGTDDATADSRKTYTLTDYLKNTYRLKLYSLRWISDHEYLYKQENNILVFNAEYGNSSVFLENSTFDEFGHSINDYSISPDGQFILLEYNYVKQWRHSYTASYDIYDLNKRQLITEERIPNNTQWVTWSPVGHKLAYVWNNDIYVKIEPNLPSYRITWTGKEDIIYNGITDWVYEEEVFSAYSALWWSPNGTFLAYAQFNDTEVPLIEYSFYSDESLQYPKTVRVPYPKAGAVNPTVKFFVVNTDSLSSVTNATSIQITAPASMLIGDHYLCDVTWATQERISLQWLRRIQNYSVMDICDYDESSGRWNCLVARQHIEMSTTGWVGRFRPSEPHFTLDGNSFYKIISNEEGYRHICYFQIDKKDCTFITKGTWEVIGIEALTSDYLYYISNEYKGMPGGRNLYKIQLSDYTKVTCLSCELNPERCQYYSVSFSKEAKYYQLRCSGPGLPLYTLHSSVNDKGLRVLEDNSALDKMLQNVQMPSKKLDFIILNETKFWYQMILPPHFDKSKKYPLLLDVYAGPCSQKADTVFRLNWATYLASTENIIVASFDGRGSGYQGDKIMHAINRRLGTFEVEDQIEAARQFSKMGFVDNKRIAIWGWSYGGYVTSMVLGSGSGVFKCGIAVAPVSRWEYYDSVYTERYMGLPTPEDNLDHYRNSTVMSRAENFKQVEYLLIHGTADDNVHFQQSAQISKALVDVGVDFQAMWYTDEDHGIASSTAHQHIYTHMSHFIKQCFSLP

[7] = 10 micron frozen sections, 24 h post-injection
[8] = tumor homogenized, DMSO extract, 24 h post-injection of 25 nmol intra-tumor

In the case of Pyro-TSGPNQEQK [FAP-PP], the “photocytotoxicity toward HEK-Vector cells in the presence of light” value (HEK-Vector cells) is reported as “could kill both cell lines” and the “Stern-Volmer quenching constant (KSV)” value [1] is reported as 5.3 × 10^4 mol^−1dm^3.

For `C=Cc1c(C)c2cc3nc(c4c5[nH]c(cc6nc(cc1[nH]2)C(C)=C6CC)c(C)c5C(=O)C4)[C@@H](CCC(=O)N[C@H](C(=O)N[C@@H](CO)C(=O)NCC(=O)N1CCC[C@H]1C(=O)N[C@@H](CC(N)=O)C(=O)N[C@@H](CCC(N)=O)C(=O)N[C@@H](CCC(=O)O)C(=O)N[C@@H](CCC(N)=O)C(=O)N[C@@H](CCCCNC(=O)CCCN(C)c1ccc(N=Nc2ccc4nc5ccc(N(CC)CC)cc5[n+](-c5ccccc5)c4c2)cc1)C(N)=O)[C@@H](C)O)[C@@H]3C` [FAP-PPB, Pyro-TSGPNQEQK(BHQ3)] ({Pyropheophorbide(a)}-TSGPNQEQK(X1)-NH2; C-terminus assumed), the “FAP-PPB cleaved in media after incubation with HEK-mFAP cells” value (HEK-mFAP cells (FAP+) [2]; 6.25 μM, 24 h incubation, HPLC-MS, data not shown) was “approximately 70%”, the “cleavage in culture media of HEK-mFAP cells (HPLC-MS)” value (HEK-mFAP cells (FAP+) [2]) was “two peaks corresponding to fragments Pyro-TSGP and NQEQK-BHQ3 were identified” and the “accumulation at the tumor site” value (tumor site) was “no selective accumulation”. The “time to complete cleavage by mFAP” value (murine FAP (mFAP); HPLC-MS every 30 min, PPB:FAP about 50:1, TRIS buffer pH 7.37, 37°C) was 4 h, the “fluorescence increase on complete cleavage by mFAP” value (murine FAP (mFAP); TRIS buffer pH 7.37, 37°C, complete fluorescence restoration) was 200 fold and the “cytotoxicity toward HEK-Vector cells in the absence of light” value (HEK-Vector cells; 8 μM, 24 h, MTT) was “non-cytotoxic in the absence of light”. The “photocytotoxicity toward HEK-Vector cells in the presence of light” value (HEK-Vector cells) was “not in the HEK-Vector cells”, the “in vivo fluorescence in HT29 tumor” value ([3]; 25 nmol intra-tumor injection, left flank) was “strong fluorescence signal was observed immediately and it lasted for 24 h” and the “Pyro fluorescence in HT29 tumor frozen section (confocal)” value ([3]; after in vivo imaging) was “bright Pyro’s fluorescence signals within both cancer cells and fibroblasts”. The “cytotoxicity toward HEK-mFAP cells in the absence of light” value (HEK-mFAP cells; 8 μM, 24 h, MTT) was “non-cytotoxic in the absence of light”, the “cell viability of HEK-mFAP cells with light” value (HEK-mFAP cells; 8 μM, 24 h incubation, 670 nm laser, 130 mW cm^−2, 2 J cm^−2, MTT) was 55% and the “photocytotoxicity toward HEK-mFAP cells in the presence of light” value (HEK-mFAP cells) was “significant photocytotoxicity”. For the same molecule, the “Pyro fluorescence in HEK-Vector tumor frozen sections (confocal)” value (HEK-Vector tumor; [7]) was “very weak signal”, the “fluorescence signal in HEK-Vector tumor relative to HEK-mFAP tumor” value (HEK-Vector tumor; 24 h post injection, fluorescence intensity per exposure time at tumor site) was “about half” and the “cleavage in HEK-Vector tumor extract (HPLC-MS)” value (HEK-Vector tumor; [8]) was “no cleavage was observed”. The “time to activation of FAP-PPB in tumor” value (HEK-mFAP tumor; 25 nmol intra-tumor injection, in vivo fluorescence imaging) was at most 5 min, the “Pyro fluorescence in HEK-mFAP tumor frozen sections (confocal)” value (HEK-mFAP tumor; [7]) was “strong Pyro’s fluorescence signal” and the “specificity constant (kcat/Km)” value (mFAP) was 29200 M⁻¹ s⁻¹. For the same molecule, the “dark toxicity (distribution and shape of cells in flow cytometry)” value ([4]; 1 to 24 h, both cell lines, no light) was “does not have dark toxicity to both cell lines”, the “fluorescence intensity in HEK-mFAP cells compared to HEK-Vector cells” value ([4]; flow cytometry, 1 h incubation) was “about 8 fold” and the “intracellular fluorescence in HEK-mFAP cells (confocal)” value (HEK-mFAP cells (FAP+) [5]) was “bright intracellular fluorescence signal”. The “intracellular fluorescence in HEK-Vector cells (confocal)” value (HEK-Vector cells (FAP−)) was “minimal fluorescence signal”, the “HPLC analysis after incubation with DPPIV” value ([6]; 2 h, HPLC-MS) was “only a single peak corresponding to the intact FAP-PPB” and the “fluorescence intensity change on incubation with DPPIV” value ([6]; over 2 h) was “No significant increase in fluorescence intensity”.

For Pyro-TSGpnQEQK(BHQ3) [2D-FAP-PPB], the “cleavage in culture media of HEK-mFAP cells (HPLC-MS)” value (HEK-mFAP cells (FAP+) [2]) was “no cleavage was observed”, the “photocytotoxicity toward HEK-Vector cells in the presence of light” value (HEK-Vector cells) was “essentially non-cytotoxic” and the “photocytotoxicity toward HEK-mFAP cells in the presence of light” value (HEK-mFAP cells) was “essentially non-cytotoxic”. The “cleavage in HEK-mFAP tumor extract (HPLC-MS)” value (HEK-mFAP tumor; [8]) was “little non-specific cleavages”, the “intracellular fluorescence in HEK-mFAP cells (confocal)” value (HEK-mFAP cells (FAP+) [5]) was “no significant fluorescence” and the “intracellular fluorescence in HEK-Vector cells (confocal)” value (HEK-Vector cells (FAP−)) was “no significant fluorescence”.

From paper PMC2773291 (Journal of medicinal chemistry, 2009)
